Each block holds one compound with its values, some of them ahead of it.
Columns and labels:
Rattus norvegicus [1] = experiment: Antiinflammatory activity in rat assessed as inhibition of carrageenan-induced hind paw edema at 100 mg/kg, po administered 1 hr before carrageenan-challenge measured after 6 hrs
[2] = biological target: T1, Prostaglandin G/H synthase 1 (Ovis aries) (UniProt P05979); experiment: Inhibition of ovine COX1 peroxidase activity assessed as appearance of oxidized N,N,N,N'-tetramethyl-p-phenylenediamine by colorimetric analysis relative to control; design: concentration or dose not given beside the values; details: concentration not given here
T1 sequence (whole entry): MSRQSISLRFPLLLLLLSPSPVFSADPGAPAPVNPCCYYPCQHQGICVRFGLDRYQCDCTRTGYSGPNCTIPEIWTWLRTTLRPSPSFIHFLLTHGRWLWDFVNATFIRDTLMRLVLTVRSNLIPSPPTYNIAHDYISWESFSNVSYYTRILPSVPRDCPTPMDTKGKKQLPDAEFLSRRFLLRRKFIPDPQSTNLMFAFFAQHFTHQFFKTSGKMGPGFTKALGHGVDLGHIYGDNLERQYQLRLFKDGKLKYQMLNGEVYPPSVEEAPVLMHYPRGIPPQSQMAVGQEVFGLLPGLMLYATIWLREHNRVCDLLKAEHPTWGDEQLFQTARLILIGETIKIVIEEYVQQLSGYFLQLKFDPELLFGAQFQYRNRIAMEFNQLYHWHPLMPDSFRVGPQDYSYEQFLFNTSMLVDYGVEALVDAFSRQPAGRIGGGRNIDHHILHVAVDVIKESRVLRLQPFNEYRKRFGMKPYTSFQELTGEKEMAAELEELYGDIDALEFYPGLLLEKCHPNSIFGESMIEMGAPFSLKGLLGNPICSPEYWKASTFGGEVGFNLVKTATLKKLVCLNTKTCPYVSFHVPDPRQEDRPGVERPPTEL
Procedure, shortened: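 Colorimetric ovine COX inhibitor screening kit: assay buffer, heme, COX-1 enzyme and sample (0.1 mM), with peroxidase activity read by absorbance at 590 nm. Percent inhibition = (1 − T/C) × 100, where C is the uninhibited well. Determinations were run in duplicate.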

Rattus norvegicus [3] = experiment: Antiinflammatory activity in rat assessed as inhibition of carrageenan-induced hind paw edema at 100 mg/kg, po administered 1 hr before carrageenan-challenge measured after 1 hr; type: functional
Procedure, shortened: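 Rats (n = 6 per group) were dosed orally, with the vehicle group given 1% w/v gum acacia at 10 ml/kg p.o. One hour after dosing, 0.1 ml of 1% w/v carrageenan was injected subplantar into the hind paw. Paw volume was measured by plethysmometer volume displacement, immersing the paw to the lateral malleolus, at 1, 3 and 6 h after carrageenan.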

Rattus norvegicus [4] = experiment: Antiinflammatory activity in rat assessed as inhibition of carrageenan-induced hind paw edema at 100 mg/kg, po administered 1 hr before carrageenan-challenge measured after 3 hrs
[5] = test system: Radical scavenging activity; experiment: Antioxidant activity of the compound assessed as DPPH radical scavenging activity at 100 uM after 20 mins; type: functional
Procedure, shortened: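 Sample solution (0.1 mM) was mixed with an equal volume of 0.1 mM DPPH in ethanol. After 20 min at room temperature, DPPH reduction was read as absorbance at 517 nm.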

[6] = Antioxidant activity assessed as hydroxyl radical scavenging activity at 100 uM after 5 mins; type: functional
[7] = Antioxidant activity assessed as superoxide radical scavenging activity at 100 uM after 5 mins by NBT reduction assay; type: functional
Procedure, shortened: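 Superoxide scavenging by NBT reduction in buffer (100 mM, pH 7.4) with NBT and sample (0.1 mM). The reaction was started by adding PMS, incubated 5 min at room temperature, and read by absorbance at 560 nm.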

- inhibition [2]: 61.7%
Compound: COc1cc(OC)c(-c2ccnn2C)c(O)c1C(=O)c1ccc(Cl)cc1Cl
- Activity (Rattus norvegicus [1]): 1.62 mL
- Activity (Rattus norvegicus [3]): 0.59 mL
- Activity (Rattus norvegicus [4]): 1.22 mL
- Activity [5]: 26.1%

- inhibition [2]: 55.8%
Compound: COc1cc(OC)c(-c2ccnn2C)c(O)c1C(=O)c1cccc(C(F)(F)F)c1
- Activity (Rattus norvegicus [1]): 1.55 mL
- Activity (Rattus norvegicus [3]): 0.93 mL
- Activity (Rattus norvegicus [4]): 1.44 mL
- Activity [5]: 28%

- inhibition [2]: 58.3%
Compound: COc1cc(OC)c(-c2ccnn2C)c(O)c1C(=O)c1ccccc1F
- Activity (Rattus norvegicus [1]): 0.96 mL
- Activity (Rattus norvegicus [3]): 1.1 mL
- Activity (Rattus norvegicus [4]): 1.06 mL
- Activity [5]: 31.5%

- inhibition [2]: 61.7%
Compound: COc1cc(OC)c(-c2ccnn2C)c(O)c1C(=O)c1cccc(F)c1
- Activity (Rattus norvegicus [1]): 1.63 mL
- Activity (Rattus norvegicus [3]): 0.92 mL
- Activity (Rattus norvegicus [4]): 1.2 mL
- Activity [5]: 34.5%

- inhibition [2]: 55.8%
Compound: COc1cc(OC)c(-c2ccnn2C)c(O)c1C(=O)c1ccc(F)cc1F
- Activity (Rattus norvegicus [1]): 1.17 mL
- Activity (Rattus norvegicus [3]): 1.12 mL
- Activity (Rattus norvegicus [4]): 1.05 mL
- Activity [5]: 43.6%

Continued, compound first:

Compound: COc1cc(OC)c(-c2ccnn2C)c(O)c1C(=O)c1cccc(Cl)c1Cl
- Activity (Rattus norvegicus [1]): 1.29 mL
- inhibition [2]: 58.3%
- Activity (Rattus norvegicus [3]): 0.9 mL
- Activity (Rattus norvegicus [4]): 1.39 mL
- Activity [5]: 29.6%

Compound: COc1ccc(C(=O)c2c(OC)cc(OC)c(-c3ccnn3C)c2O)cc1
- Activity (Rattus norvegicus [1]): 0.99 mL
- inhibition [2]: 61.4%
- Activity (Rattus norvegicus [3]): 0.89 mL
- Activity (Rattus norvegicus [4]): 0.89 mL
- Activity [5]: 48.9%

Compound: O=C1O[C@H]([C@@H](O)CO)C(O)=C1O
- Activity [6]: 52%
- Activity [7]: 78.3%
- Activity [5]: 81.5%

Compound: COc1ccc2c(c1)c(CC(=O)O)c(C)n2C(=O)c1ccc(Cl)cc1 [INDOMETHACIN]
- Activity (Rattus norvegicus [1]): 0.78 mL
- Activity (Rattus norvegicus [3]): 0.86 mL
- Activity (Rattus norvegicus [4]): 0.95 mL

Compound: COc1cc(OC)c(-c2ccnn2C)c(O)c1C(=O)c1ccccc1
- Activity (Rattus norvegicus [1]): 1.22 mL
- inhibition [2]: 57.5%
- Activity (Rattus norvegicus [3]): 0.81 mL
- Activity (Rattus norvegicus [4]): 1.11 mL
- Activity [5]: 36.2%

Compound: COc1cc(OC)c(-c2ccnn2C)c(O)c1C(=O)c1cccc(Br)c1
- Activity (Rattus norvegicus [1]): 0.91 mL
- inhibition [2]: 59.1%
- Activity (Rattus norvegicus [3]): 0.92 mL
- Activity (Rattus norvegicus [4]): 1 mL
- Activity [5]: 40.2%

Compound: COc1cc(OC)c(-c2ccnn2C)c(O)c1C(=O)c1cc(Cl)ccc1Cl
- Activity (Rattus norvegicus [1]): 1.11 mL
- inhibition [2]: 52.4%
- Activity (Rattus norvegicus [3]): 1.01 mL
- Activity (Rattus norvegicus [4]): 1.1 mL
- Activity [5]: 31.2%

From ChEMBL document CHEMBL2311521, “Design, synthesis, characterization and biological evaluation of novel pyrazole integrated benzophenones” (2013)
